Assay [1] deals with SH-SY5Y. The experiment in a line: Neuroprotection against H202-induced oxidative stress in human SH-SY5Y cells assessed as increase in cell viability at 10 uM by MTT assay. It is filed as functional. In short, it runs like this: (§1)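 SH-SY5Y cells were given one of two insults: H2O2-induced oxidative stress, with cell viability read by MTT, or oxygen glucose deprivation (OGD)-induced cell damage. Compounds were tested at 10 µM, and the result is expressed as percent neuroprotection.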

Assay [2] relates to SH-SY5Y. Kind of assay: Neuroprotective activity against oxygen-glucose deprivation-induced toxicity in human SH-SY5Y cells assessed as increase in cell viability at 10 uM by MTT assay. It is filed as functional. In short, it runs like this: as §1
On the technique in general: Tetrazolium dyes change colour on reduction, which living cells bring about.

In assay [3] the test system is SH-SY5Y. Kind of assay: Neuroprotection against H202-induced toxicity in human SH-SY5Y cells assessed as cytoprotection by MTT assay. It counts as functional, cell-based. In short, it runs like this:
(§2)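 SH-SY5Y cells were exposed to H2O2 or to oxygen glucose deprivation (OGD) cytotoxicity. EC50 was defined as the concentration giving 50% protective effect relative to the control group. Values are averages of three independent experiments, given as mean ± SEM.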

Assay [4] concerns SH-SY5Y. The experiment in a line: Neuroprotective activity against human SH-SY5Y cells assessed as Abeta42-induced cytotoxicity at 1 uM by MTT assay. It is filed as functional.
The subject of assay [5] is SH-SY5Y. The experiment in a line: Neuroprotective activity against human SH-SY5Y cells assessed as Abeta42-induced cytotoxicity at 10 uM by MTT assay. It is filed as functional.
The subject of assay [6] is RAW264.7. The experiment in a line: Inhibition of LPS-induced NO production in mouse RAW264.7 cells assessed as NO production activity at 10 uM by Griess reagent based assay. It is filed as functional.
Assay [7] has as its system SH-SY5Y. The experiment in a line: Neuroprotection against oxygen-glucose deprivation-induced toxicity in human SH-SY5Y cells assessed as cytoprotection by MTT assay. It is filed as functional, cell-based. In short, it runs like this: as §2
The test system of assay [8] is SH-SY5Y. The experiment in a line: Neuroprotective activity against oxygen-glucose deprivation-induced toxicity in human SH-SY5Y cells assessed as increase in cell viability at 1 mM by MTT assay. It is filed as functional.
Assay [9] relates to SH-SY5Y. The experiment in a line: Neuroprotection against H202-induced oxidative stress in human SH-SY5Y cells assessed as increase in cell viability at 1 mM by MTT assay. It counts as functional.
The subject of assay [10] is SH-SY5Y. The experiment in a line: Neuroprotective activity against human SH-SY5Y cells assessed as Abeta42-induced cytotoxicity at 30 uM by MTT assay. It is filed as functional.

What is called pEC50 is the negative decadic logarithm of the EC50, by convention in mol/L. Usually inhibition stands for the drop in the measured response relative to a control, in per cent.

pEC50: −log10 of the molar value. The source made the active and inactive calls. Bounds are passed on as bounds.

Consider `CC(C)=CCc1c(OC(=O)NC2CCCCC2)ccc2ccc(=O)oc12`, for which the Activity in assay [1] is listed as 13%.
Turning to `CC(C)=CCc1c(OCC(=O)Nc2ccc(N3CCCCC3)cn2)ccc2ccc(=O)oc12`, the values for the Activity in [1] and in assay [2] were 32.7% and 16.8%, respectively.
As for `CC(C)(O)C1Cc2c(ccc3cc(-c4ccc(F)cc4)c(=O)oc23)O1` (stereo not drawn), the Activity was 21.3% in assay [1] and 23.5% in assay [2].
As to `CC(C)=CCc1c(OCC(=O)N2CCN(C(=O)OC(C)(C)C)CC2)ccc2ccc(=O)oc12`, the Activity in assay [1] came to 45.7%; in assay [2] it was 64.6%. In addition, the pEC50 in assay [3] is 4.99; in assay [7] it was 5.49. Also, the inhibition at 1 µM in assay [4] turned out to be 55.2%. Also, the inhibition at 10 µM in assay [5] amounted to 61.4%. In assay [6], the “Residual NO production” value came to 62.8%.
Turning to `CC(C)=CCc1c(OCC(=O)Nc2ccc(N3CCOCC3)cc2)ccc2ccc(=O)oc12`, the Activity in assay [1] was determined as 39.5%; in assay [2], 13.2%.
Regarding `CC(C)=CCc1c(OCC(=O)Nc2ccc(N3CCOCC3)cn2)ccc2ccc(=O)oc12`, the Activity in [1] was determined as 43.5%; in assay [2], 51.4%. Further, the pEC50 in assay [3] was 4.78; in assay [7] it was 5.04. The “Residual NO production” value in assay [6] is given as 80.3%.
`CC(C)=CCc1c(OCC(=O)N2CCNCC2)ccc2ccc(=O)oc12`: the Activity worked out at 29.2% in assay [1] and 28.2% in [2].
With `CC(C)=CCc1c(OCC(=O)N2CCCC2)ccc2ccc(=O)oc12`, the Activity in [1] amounted to 28%; in assay [2], 43.6%. Further, the pEC50 is 4.17 in assay [3] and 4.82 in [7]. Moreover, the “Residual NO production” value in [6] is given as 75.4%.
As for `CC(C)=CCc1c(OCC(=O)Nc2ccc(N3CCNCC3)cc2)ccc2ccc(=O)oc12`, the values for the Activity in assay [1] and in assay [2] were 22.5% and 8.4%, respectively.
On the same counts, the results for `CC(C)=CCc1c(OCC(=O)Nc2ccc(N3CCNCC3)cn2)ccc2ccc(=O)oc12` are 44.5% and 49.4%.
Consider `CC(C)(O)C1Cc2c(ccc3cc(-c4ccccc4F)c(=O)oc23)O1` (stereo not drawn), for which the Activity in assay [1] was 36.5%; in [2], 37.2%. Also, the values for the pEC50 in [3] and in [7] were 4.49 and 4.40, respectively. For the same compound, in assay [6], the “Residual NO production” value is listed as 85.2%.
With `COc1ccc(CNC(=O)Oc2ccc3ccc(=O)oc3c2CC=C(C)C)cc1`, the Activity is 28.7% in [1] and 35% in assay [2]. For the same compound, the negative-log EC50 (pEC50) in assay [3] was below 4.00; in [7], 4.63. Besides, the “Residual NO production” value in [6] is 77.4%.
Take `CC(C)=CCc1c(OCC(=O)N2CCCCC2)ccc2ccc(=O)oc12`: the Activity in assay [1] stood at 5.5%.
Regarding `CC(C)=CCc1c(OCC(=O)Nc2ccc(N3CCCC3)cc2)ccc2ccc(=O)oc12`, the Activity came to 47.7% in assay [1] and 63.4% in assay [2]. Moreover, the pEC50 is 4.92 in assay [3] and 5.25 in assay [7]. Also, the inhibition at 1 µM in assay [4] came to 47.8%. Besides, the inhibition at 10 µM in [5] stood at 46.3%. Besides, in [6], the “Residual NO production” value was 50.4%.
On to `CC(C)(O)C1Cc2c(ccc3cc(-c4cccc(F)c4)c(=O)oc23)O1` (stereo not drawn), for which the Activity in [1] was 29%; in assay [2] it was 41.2%. Moreover, the pEC50 is 4.12 in [3] and 4.72 in assay [7]. The “Residual NO production” value in [6] stood at 106.2%.
On the same counts, the results for `CCN1CCN(C(=O)COc2ccc3ccc(=O)oc3c2CC=C(C)C)CC1` are 33.7%, 48%, 4.53, 4.90 and 72.3%.
Regarding `CC(=O)N[C@@H](CS)C(=O)O` [ACETYLCYSTEINE], the Activity in assay [8] was determined as 84.3%; in assay [9], 37.1%.
`CC(C)(O)C1Cc2c(ccc3cc(-c4ccccc4)c(=O)oc23)O1` (stereo not drawn): the Activity is given as 19.7% in assay [1] and 23.2% in assay [2].
`COc1ccc2c(c1)c(CC(=O)O)c(C)n2C(=O)c1ccc(Cl)cc1` [INDOMETHACIN]: in assay [6], the “Residual NO production” value is listed as 53.2%.
For `CC(C)=CCc1c(OCC(=O)Nc2ccc(N3CCCCC3)cc2)ccc2ccc(=O)oc12`, in [1], the Activity was 12.5%.
For the compound `COc1ccc2ccc(=O)oc2c1CC=C(C)C` [OSTHOLE], the Activity in assay [10] is listed as 37.1%; in [2], 28.6%. Further, the values for the negative logarithm of the EC50 (pEC50) in assay [3] and in [7] were 4.48 and 4.58, respectively. In addition, in assay [4], the outcome was inactive. Besides, the “Residual NO production” value in [6] is reported as 85.6%.
As for `COc1cccc(-c2cc3ccc4c(c3oc2=O)CC(C(C)(C)O)O4)c1` (stereo not drawn), the Activity in [1] is given as 31%; in assay [2] it was 42.8%. For the same compound, the pEC50 in assay [3] is 4.52; in [7], 4.88. The “Residual NO production” value in assay [6] was determined as 73.3%.
On to `Cc1ccc(-c2cc3ccc4c(c3oc2=O)CC(C(C)(C)O)O4)cc1` (stereo not drawn), for which, in assay [1], the Activity amounted to 18.2%.
Consider `CC(C)=CCc1c(OCC(=O)N2CCOCC2)ccc2ccc(=O)oc12`, for which the Activity is on record as 31.5% in assay [1] and 23.2% in assay [2]. Besides, the pEC50 in assay [3] is 4.56; in [7], below 4.00. Moreover, the “Residual NO production” value in assay [6] is given as 74.1%.
Consider `CC(C)=CCc1c(OCC(=O)Nc2ccc(N3CCCC3)cn2)ccc2ccc(=O)oc12`, for which the Activity in assay [1] was determined as 45.2%; in [2], 58.2%.

Values taken from ChEMBL document CHEMBL4699614, “Design, synthesis and biological evaluation of novel osthole-based derivatives as potential neuroprotective agents” (Bioorg Med Chem Lett, 2020).
